We go through 12 molecules from ChEMBL document CHEMBL1212872, “Dual inhibitors of inosine monophosphate dehydrogenase and histone deacetylase based on a cinnamic hydroxamic acid core structure” (Bioorg Med Chem, 2010).

The IC50 is the concentration at which inhibition is half-maximal. Higher therefore signals a need for much substance.

The structures appear in SMILES notation. A value given as a limit tells only on which side of the number the result lay.

The target in experiment [1] is Inosine-5'-monophosphate dehydrogenase 1 (Homo sapiens, UniProt P20839). Briefly: Inhibition of human IMPDH1. To be noted: read-out: Ki(app). In outline: (§1)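 Run in duplicate with IMPDH1 at 150 nM or IMPDH2 at 50 nM, across a range of inhibitor concentrations. Buffer: 50 mM Tris pH 8.0, 100 mM KCl, 1 mM DTT, with 100 µM IMP and 100 µM NAD, at 25 °C. NADH formation followed at 340 nm. IC50 from a variable-slope sigmoidal fit of steady-state velocities; apparent Ki from the Morrison equation.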
Inosine-5'-monophosphate dehydrogenase 1, sequence (P20839 whole entry): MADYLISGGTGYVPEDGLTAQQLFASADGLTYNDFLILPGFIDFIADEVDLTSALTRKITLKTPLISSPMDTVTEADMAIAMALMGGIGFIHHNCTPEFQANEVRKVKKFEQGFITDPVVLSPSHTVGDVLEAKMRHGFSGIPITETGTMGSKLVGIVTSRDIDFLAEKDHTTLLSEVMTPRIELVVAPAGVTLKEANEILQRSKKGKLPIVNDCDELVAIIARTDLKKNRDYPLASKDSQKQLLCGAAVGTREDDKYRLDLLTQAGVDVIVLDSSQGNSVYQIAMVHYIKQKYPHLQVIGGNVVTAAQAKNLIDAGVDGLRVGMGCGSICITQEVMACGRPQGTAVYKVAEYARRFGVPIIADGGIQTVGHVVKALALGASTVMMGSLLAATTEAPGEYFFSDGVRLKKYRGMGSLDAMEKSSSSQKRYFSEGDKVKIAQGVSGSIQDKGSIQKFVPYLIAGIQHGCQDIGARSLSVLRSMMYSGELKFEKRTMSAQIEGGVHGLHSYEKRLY

Experiment [2] has as its target Inosine-5'-monophosphate dehydrogenase 2 (Homo sapiens, UniProt P12268). Put plainly: Inhibition of human IMPDH2. The settings on record: read-out: Ki(app). In outline:
as §1

A further experiment deals with K562. Briefly: Antiproliferative activity against human K562 cells after 72 hrs by MTS assay. The format is functional, cell-based. To be noted: K562, 72 h. Background: Formazan colour is commonly taken as a measure of viable cells.
Experiment [3] in a line: Inhibition of nuclear extract HDAC. In outline:
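HDAC nuclear extract tested with a commercial HDAC activity/inhibitor screening kit per its protocol. Inhibitors were dissolved in DMSO or methanol. IC50 from a variable-slope sigmoidal fit of end-point fractional fluorescence. Autofluorescence corrected using a compound concentration curve run under background-well conditions.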

Turning to `COc1cc(NC(=O)Nc2ccc(/C=C/C(=O)NO)cc2)ccc1C#N`, the Ki in experiment [1] is 1.2 µM; in experiment [2] it was 230 nM. Further, the 50% inhibitory concentration (IC50) in the experiment with K562 came to 4 µM; in experiment [3], 630 nM.

Turning to `COc1cc(NC(=O)NCc2cccc(/C=C/C(=O)NO)c2)ccc1-c1cnco1`, the Ki came out at 2.3 µM in experiment [1] and 340 nM in experiment [2]. Besides, the IC50 in the experiment on K562 amounted to 18 µM; in experiment [3], 830 nM.

For `COc1cc(NC(=O)NCc2ccc(/C=C/C(=O)NO)cc2)ccc1-c1cnco1`, the results for the Ki in experiment [1] and in experiment [2] were 7.8 µM and 1200 nM, respectively. The IC50 worked out at 3.5 µM with K562 and 26 nM in experiment [3].

Turning to `COc1cc(NC(=O)C(=O)NCc2cccc(/C=C/C(=O)NO)c2)ccc1-c1cnco1`, the Ki in experiment [1] turned out to be 4.4 µM; in experiment [2], 1500 nM. Moreover, the IC50 in the experiment with K562 was more than 100 µM; in experiment [3] it was 890 nM.

For `COc1cc(NC(=O)C(=O)Nc2cccc(/C=C/C(=O)NO)c2)ccc1-c1cnco1`, the Ki in experiment [1] was determined as 0.46 µM; in experiment [2], 200 nM. Further, the IC50 amounted to 28 µM in the experiment with K562 and 1800 nM in experiment [3].

Turning to `COc1cc(NC(=O)NCc2ccc(/C=C/C(=O)NO)cc2)ccc1C#N`, the figures for the Ki in experiment [1] and in experiment [2] were more than 100 µM and 11000 nM, respectively. This molecule gave an IC50 in experiment [3] of 36 nM.

Take `COc1cc(NC(=O)Nc2cccc(/C=C/C(=O)NO)c2)ccc1C#N`: the Ki worked out at 8.2 µM in experiment [1] and 1200 nM in experiment [2]. The IC50 in the experiment with K562 was 38 µM; in experiment [3] it was 3400 nM.

For `COc1cc(NC(=O)Nc2ccc(/C=C/C(=O)NO)cc2)ccc1-c1cnco1`, the values for the Ki in experiment [1] and in experiment [2] were 0.3 µM and 250 nM, respectively. Besides, the IC50 in the experiment with K562 came to 4.9 µM; in experiment [3], 550 nM.

As for `COc1cc(NC(=O)C(=O)Nc2ccc(/C=C/C(=O)NO)cc2)ccc1-c1cnco1`, the results for the Ki in experiment [1] and in experiment [2] were 7.1 µM and 1800 nM, respectively. The IC50 with K562 was determined as 72 µM; in experiment [3] it was 17000 nM.

`COc1cc(NC(=O)Nc2cccc(/C=C/C(=O)NO)c2)ccc1-c1cnco1`: the figures for the Ki in experiment [1] and in experiment [2] were 0.58 µM and 120 nM, respectively. Also, the IC50 in the experiment on K562 is more than 100 µM; in experiment [3] it was 3000 nM.

As to `COc1cc(NC(=O)C(=O)NCc2ccc(/C=C/C(=O)NO)cc2)ccc1-c1cnco1`, the Ki in experiment [1] was found to be 17 µM; in experiment [2], 1400 nM. The IC50 was determined as 5.3 µM in the experiment on K562 and 230 nM in experiment [3].

As for `COc1cc(NC(=O)NCc2cccc(/C=C/C(=O)NO)c2)ccc1C#N`, the figures for the Ki in experiment [1] and in experiment [2] were 44 µM and 2600 nM, respectively. The IC50 in the experiment on K562 was found to be 28 µM; in experiment [3], 640 nM.
